Source: ChEMBL document CHEMBL1909615, “Design, synthesis and antibacterial activity of fluoroquinolones containing bulky arenesulfonyl fragment: 2D-QSAR and docking study” (2011)
≈ marks a conversion by molar mass, not a printed value.

Experiments:
Type in all cases: functional
Escherichia coli = experiment: Antibacterial activity against Escherichia coli ATCC 25922 after 18 hrs by EUCAST broth dilution method; settings: ATCC 25922, 18 h
Outline: (§1)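 Broth microdilution in Mueller-Hinton broth per CLSI. Compounds dissolved in DMSO at 5120 µg/mL, diluted tenfold in MHB to 512 µg/mL, then twofold serially across 12 wells down to 0.25 µg/mL. Strains grown in tryptone soy broth; 5 µL inoculum (10^4-10^5 CFU/mL) added per well. Incubated 35 °C, 18 h. MIC read manually as the lowest concentration preventing visible growth.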

Staphylococcus aureus = experiment: Antibacterial activity against Staphylococcus aureus ATCC 29213 after 18 hrs by EUCAST broth dilution method; settings: for MIC: Staphylococcus aureus, ATCC 29213, 18 h; outline: as §1
Pseudomonas aeruginosa = experiment: Antibacterial activity against Pseudomonas aeruginosa ATCC 27853 after 18 hrs by EUCAST broth dilution method; settings: for MIC: Pseudomonas aeruginosa, ATCC 27853, 18 h; outline: as §1
Bacillus subtilis = experiment: Antibacterial activity against Bacillus subtilis ATCC 10400 after 18 hrs by EUCAST broth dilution method; settings: for MIC: Bacillus subtilis, ATCC 10400, 18 h

| SMILES | MIC (Escherichia coli) | log(1/MIC), MIC in mM (Staphylococcus aureus) | MIC (Staphylococcus aureus) | log(1/MIC), MIC in mM (Pseudomonas aeruginosa) | MIC (Pseudomonas aeruginosa) | log(1/MIC), MIC in mM (Bacillus subtilis) | MIC (Bacillus subtilis) |
| --- | --- | --- | --- | --- | --- | --- | --- |
| CCn1cc(C(=O)O)c(=O)c2cc(F)c(N3CCN(S(=O)(=O)c4cccc5ccccc45)CC3)cc21 | 251 µM (≈ 128 µg/mL) | 2.71 | 1.96 µM (≈ 0.999 µg/mL) | 0.6 | 251 µM (≈ 128 µg/mL) | 3.01 | 0.981 µM (≈ 0.5 µg/mL) |
| CCn1cc(C(=O)O)c(=O)c2cc(F)c(N3CCN(S(=O)(=O)c4ccc(OC)cc4OC)CC3)cc21 | ≤ 0.481 µM | 3.32 | 0.481 µM (≈ 0.25 µg/mL) | 2.14 | 3.85 µM (≈ 2 µg/mL) | 3.32 | 0.481 µM (≈ 0.25 µg/mL) |
| COc1ccc(S(=O)(=O)N2CCN(c3cc4c(cc3F)c(=O)c(C(=O)O)cn4C3CC3)CC2)c(OC)c1 | ≤ 0.47 µM | 3.33 | ≤ 0.47 µM | 3.33 | 0.47 µM (≈ 0.25 µg/mL) | 3.33 | ≤ 0.47 µM |
| CCn1cc(C(=O)O)c(=O)c2cc(F)c(N3CCN(S(=O)(=O)c4ccc(OC)c(OC)c4)CC3)cc21 | ≤ 0.481 µM | 3.02 | 0.962 µM (≈ 0.5 µg/mL) | 2.14 | 3.85 µM (≈ 2 µg/mL) | 3.02 | 0.962 µM (≈ 0.5 µg/mL) |
| COc1ccc(S(=O)(=O)N2CCN(c3cc4c(cc3F)c(=O)c(C(=O)O)cn4C3CC3)CC2)cc1OC | ≤ 0.47 µM | 3.33 | ≤ 0.47 µM | 2.42 | 3.76 µM (≈ 2 µg/mL) | 3.33 | 0.47 µM (≈ 0.25 µg/mL) |
| CCn1cc(C(=O)O)c(=O)c2cc(F)c(N3CCN(S(=O)(=O)c4ccc(F)cc4F)CC3)cc21 | 8.07 µM (≈ 4 µg/mL) | 2.09 | 8.07 µM (≈ 4 µg/mL) | 0.89 | 129 µM (≈ 63.9 µg/mL) | 2.39 | 4.04 µM (≈ 2 µg/mL) |
| O=C(O)c1cn(C2CC2)c2cc(N3CCN(S(=O)(=O)c4ccc(F)cc4F)CC3)c(F)cc2c1=O | 7.88 µM (≈ 4 µg/mL) | 2.41 | 3.94 µM (≈ 2 µg/mL) | 1.2 | 63 µM (≈ 32 µg/mL) | 3.31 | 0.493 µM (≈ 0.25 µg/mL) |
| CCn1cc(C(=O)O)c(=O)c2cc(F)c(N3CCN(S(=O)(=O)c4ccc(Cl)cc4Cl)CC3)cc21 | ≤ 0.473 µM | 3.33 | ≤ 0.473 µM | 2.86 | 1.39 µM (≈ 0.734 µg/mL) | 3.33 | 0.473 µM (≈ 0.25 µg/mL) |
| O=C(O)c1cn(C2CC2)c2cc(N3CCN(S(=O)(=O)c4ccc(Cl)c(Cl)c4)CC3)c(F)cc2c1=O | ≤ 0.463 µM | 3.33 | ≤ 0.463 µM | 2.73 | 1.85 µM (≈ 1 µg/mL) | 3.33 | ≤ 0.463 µM |
| CCn1cc(C(=O)O)c(=O)c2cc(F)c(N3CCN(S(=O)(=O)c4c(Cl)cc(Cl)cc4Cl)CC3)cc21 | ≥ 455 µM | 2.75 | 1.78 µM (≈ 1 µg/mL) | 0.34 | ≥ 455 µM | 3.35 | 0.444 µM (≈ 0.25 µg/mL) |
| O=C(O)c1cn(C2CC2)c2cc(N3CCN(S(=O)(=O)c4c(Cl)cc(Cl)cc4Cl)CC3)c(F)cc2c1=O | 111 µM (≈ 63.8 µg/mL) | 2.76 | 1.74 µM (≈ 1 µg/mL) | 0.95 | 111 µM (≈ 63.8 µg/mL) | 3.36 | 0.435 µM (≈ 0.25 µg/mL) |
| Cc1cc(C)c(S(=O)(=O)N2CCN(c3cc4c(cc3F)c(=O)c(C(=O)O)cn4C3CC3)CC2)c(C)c1 | 62 µM (≈ 31.8 µg/mL) | 1.21 | 62 µM (≈ 31.8 µg/mL) | 0.9 | 125 µM (≈ 64.2 µg/mL) | 1.51 | 31 µM (≈ 15.9 µg/mL) |
| CCn1cc(C(=O)O)c(=O)c2cc(F)c(N3CCN(S(=O)(=O)c4c(C(C)C)cc(C(C)C)cc4C(C)C)CC3)cc21 | 55 µM (≈ 32.2 µg/mL) | 1.26 | 55 µM (≈ 32.2 µg/mL) | 0.96 | 109 µM (≈ 63.8 µg/mL) | 1.26 | 55 µM (≈ 32.2 µg/mL) |
| Cc1c(C)c(C)c(S(=O)(=O)N2CCN(c3cc4c(cc3F)c(=O)c(C(=O)O)cn4C3CC3)CC2)c(C)c1C | ≥ 473 µM | 0.33 | ≥ 473 µM | 0.33 | ≥ 473 µM | 0.63 | 236 µM (≈ 128 µg/mL) |

Now from value to compound:

| MIC (Escherichia coli) | log(1/MIC), MIC in mM (Staphylococcus aureus) | MIC (Staphylococcus aureus) | log(1/MIC), MIC in mM (Pseudomonas aeruginosa) | MIC (Pseudomonas aeruginosa) | log(1/MIC), MIC in mM (Bacillus subtilis) | MIC (Bacillus subtilis) | SMILES |
| --- | --- | --- | --- | --- | --- | --- | --- |
| 251 µM (≈ 128 µg/mL) | 2.71 | 1.96 µM (≈ 0.999 µg/mL) | 0.9 | 126 µM (≈ 64.2 µg/mL) | 3.01 | 0.981 µM (≈ 0.5 µg/mL) | CCn1cc(C(=O)O)c(=O)c2cc(F)c(N3CCN(S(=O)(=O)c4ccc5ccccc5c4)CC3)cc21 |
| 123 µM (≈ 64.2 µg/mL) | 2.72 | 1.92 µM (≈ 1 µg/mL) | 0.61 | 245 µM (≈ 128 µg/mL) | 2.72 | 1.92 µM (≈ 1 µg/mL) | O=C(O)c1cn(C2CC2)c2cc(N3CCN(S(=O)(=O)c4ccc5ccccc5c4)CC3)c(F)cc2c1=O |
| 61.3 µM (≈ 32 µg/mL) | 2.72 | 1.92 µM (≈ 1 µg/mL) | 0.91 | 123 µM (≈ 64.2 µg/mL) | 3.32 | 0.479 µM (≈ 0.25 µg/mL) | O=C(O)c1cn(C2CC2)c2cc(N3CCN(S(=O)(=O)c4cccc5ccccc45)CC3)c(F)cc2c1=O |
| ≤ 0.463 µM | 3.33 | ≤ 0.463 µM | 2.73 | 1.85 µM (≈ 1 µg/mL) | 3.33 | ≤ 0.463 µM | O=C(O)c1cn(C2CC2)c2cc(N3CCN(S(=O)(=O)c4ccc(Cl)cc4Cl)CC3)c(F)cc2c1=O |
| ≤ 0.473 µM | 3.33 | ≤ 0.473 µM | 2.72 | 1.89 µM (≈ 0.999 µg/mL) | 3.33 | ≤ 0.473 µM | CCn1cc(C(=O)O)c(=O)c2cc(F)c(N3CCN(S(=O)(=O)c4ccc(Cl)c(Cl)c4)CC3)cc21 |
| 32 µM (≈ 16.1 µg/mL) | 2.09 | 7.98 µM (≈ 4 µg/mL) | 1.19 | 64 µM (≈ 32.1 µg/mL) | 2.09 | 7.98 µM (≈ 4 µg/mL) | CCn1cc(C(=O)O)c(=O)c2cc(F)c(N3CCN(S(=O)(=O)c4c(C)cc(C)cc4C)CC3)cc21 |
| 3.35 µM (≈ 2 µg/mL) | 0.67 | 214 µM (≈ 128 µg/mL) | 0.37 | ≥ 428 µM | 0.97 | 107 µM (≈ 64 µg/mL) | CC(C)c1cc(C(C)C)c(S(=O)(=O)N2CCN(c3cc4c(cc3F)c(=O)c(C(=O)O)cn4C3CC3)CC2)c(C(C)C)c1 |
| 242 µM (≈ 128 µg/mL) | 0.62 | 242 µM (≈ 128 µg/mL) | 0.62 | 242 µM (≈ 128 µg/mL) | 0.62 | 242 µM (≈ 128 µg/mL) | CCn1cc(C(=O)O)c(=O)c2cc(F)c(N3CCN(S(=O)(=O)c4c(C)c(C)c(C)c(C)c4C)CC3)cc21 |
| ≤ 0.758 µM | 3.12 | ≤ 0.758 µM | 3.12 | 0.758 µM (≈ 0.251 µg/mL) | 3.12 | ≤ 0.758 µM | O=C(O)c1cn(C2CC2)c2cc(N3CCNCC3)c(F)cc2c1=O [CIPROFLOXACIN] |
